Legend:
[1] = target: T1, CBFβ-RUNX1 Runt domain binding (Homo sapiens, UniProt Q13951); assay: FRET assay of CBFβ; conditions: inhibition of CBFβ-Runt domain binding
T1 sequence (Q13951 1-141): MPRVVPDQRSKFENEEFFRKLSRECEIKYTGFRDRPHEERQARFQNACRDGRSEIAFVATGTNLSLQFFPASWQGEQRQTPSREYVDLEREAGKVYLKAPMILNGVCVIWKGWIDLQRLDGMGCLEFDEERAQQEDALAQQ
Procedure, shortened: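 FRET binding assay using 100 nM Cerulean-Runt domain and 100 nM Venus-CBFβ across a test compound concentration series. Read-out was the emission ratio at 525/474 nm. Run in duplicate.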

[2] = target: RUNX1 Runt domain (Homo sapiens, UniProt Q01196); assay: NMR detection of interaction with RUNX1 Runt domain; type: binding
[3] = target: T2, CBFβ (Homo sapiens, UniProt Q13951); assay: NMR detection of interaction with CBFβ; type: binding
T2 sequence (Q13951 1-141): T1 sequence (Q13951 1-141)
Procedure, shortened: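 CBFβ (1-141) in 50 mM KPi pH 7.5, 0.1 mM EDTA, 1 mM DTT, 5% DMSO, 5% D2O. HSQC: 150 μM protein titrated with 600 μM test compound at 800 MHz; 15N/13C shift perturbations taken with versus without compound. STD: 200 μM CBFβ, 2 mM compound, 600 MHz, 25 °C, saturation 500–2000 ms, on-resonance 0.4 ppm, off-resonance 30 ppm.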

[4] = system: CBFβ-Runt domain interaction; conditions: ref Cunningham et al., 2012; cited from earlier work
[5] = system: CBFβ-RUNX1 binding; conditions: ref Cunningham et al., 2012; cited from earlier work
[6] = system: panel of 11 leukemia cell lines; assay: Viability of a panel of 11 leukemia cell lines; type: cell-based; conditions: 48 h treatment, 11 cell lines
Procedure, shortened: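 Eleven leukemia lines grown in IMDM with 10% FBS. Plated at 5 × 10^5 cells/ml and treated 48 h with test compound at several doses or DMSO. DAPI-stained; at least 2 × 10^4 events acquired by flow cytometry. Viability taken as percent DAPI-negative cells relative to control.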

Sequence of RUNX1 Runt domain (Q01196 50-178 limits assumed): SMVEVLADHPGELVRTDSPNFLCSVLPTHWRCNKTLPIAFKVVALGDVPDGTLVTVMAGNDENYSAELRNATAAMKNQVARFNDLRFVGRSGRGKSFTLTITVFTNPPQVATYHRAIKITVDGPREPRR

Row | Structure (SMILES) | activity in the FRET assay (in words) [1] | interaction with RUNX1 Runt domain by NMR [2] | interaction with CBFβ by NMR [3] | effect in the alpha screen assay [4] | effect on CBFβ-RUNX1 binding in cells [5] | growth inhibition / activity against leukemia cell lines (in words) [6]
1 | O=C1CN=C(c2ccc[nH]2)c2cc(Cl)ccc2N1 [Ro5-3335] | no effect | could not detect any interaction | could not detect any interaction | does not show significant effects | does not show an effect | 
2 | c1ccc(-c2nc3ccccc3[nH]2)nc1 [AI-4-88] | complete loss of activity |  |  |  |  | did not observe any activity

Source: publication PMC4919611 (EBioMedicine, 2016)
